One data set has as its system Escherichia coli. Description: Antibiotic activity against Escherichia coli DH5alpha assessed as growth inhibition after 2 days by optical microscopy. The class given is functional. Particulars: DH5[alpha], 48 h.
Data set [1] relates to Staphylococcus aureus. In words: Antibiotic activity against Staphylococcus aureus assessed as growth inhibition after 2 days by optical microscopy. The note with it: 48 h. Type of data set: functional.
Another data set concerns MRC5. Description: (§1) Cytotoxicity against human MRC5 cells assessed as reduction in cell viability after 24 hrs by MTT assay. The note with it: mrc5, 24 h. Type of data set: cell-based. Summed up:
(§2)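 Vero or MRC-5 cells kept in DMEM with 10% heat-inactivated calf serum, 37 °C, 5% CO₂; compound-treated cells given MTT for 3 h at 37 °C, then DMSO 10 min, absorbance at 570 nm; cytotoxicity % = 100 − (sample OD/untreated OD) × 100; TD50/TD90 = dose cutting viability 50% or 90%.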

Data set [2] is described as follows: as §1. Particulars: MRC5 cells, read-out: TD50. The class given is cell-based. The method, boiled down:
as §2

Data set [3] can be described thus: Therapeutic index, ratio of TD90 for human MRC5 cells to MBC for Staphylococcus aureus. The class given is cell-based. Particulars: read-out: TI. Summed up: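 Therapeutic index calculated as MRC-5 TD90 (MTT assay) divided by MBC measured after washout regrowth test.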
The next data set has as its system Vero. Description: (§3) Cytotoxicity against african green monkey Vero cells assessed as reduction in cell viability after 24 hrs by MTT assay. Type of data set: cell-based. The note with it: chlorocebus sabaeus, vero, 24 h. The method, boiled down: as §2
Background: Formazan colour is commonly taken as a measure of viable cells.

Data set [4] in a line: as §3. Type of data set: cell-based. Particulars: chlorocebus sabaeus, Vero cells; read-out: TD50. Summed up: as §2
The subject of data set [5] is Staphylococcus aureus. In words: Antibiotic activity against Staphylococcus aureus assessed as growth inhibition after compound washout by optical microscopy. Type of data set: functional.
Data set [6] deals with Staphylococcus aureus. Description: Antibiotic activity against Staphylococcus aureus assessed as ballooning of cocci at 1 to 4 times MIC concentration by phase-contrast microscopy. The class given is functional, organism-based.

SMILES strings stand for the structures. Values after ≈ are worked out from the molar mass of the structure shown. Active and inactive are the calls of the source.

For orientation: MIC means the lowest concentration that inhibits growth of the organism. In the case of `CCCCCCCCCOc1ccc(F)c(C2=NCCO2)c1F`, the MIC with Escherichia coli and in the data set with Staphylococcus aureus [1] was over 100 µg/mL each time.

Turning to `CCCCCCCCCOc1ccc(F)c(C#N)c1F`, the minimal inhibitory concentration (MIC) with Escherichia coli and in the data set on Staphylococcus aureus [1] was over 100 µg/mL in each case.

One may read the MBC as the smallest concentration meeting the test's criterion for killing. Consider `NC(=O)c1c(F)ccc(OCC2COc3cc(Cl)ccc3O2)c1F` (racemic), for which the minimal inhibitory concentration (MIC) is over 100 µg/mL in the data set with Escherichia coli and 1 µg/mL (≈ 2.81 µM) in the data set on Staphylococcus aureus [1]. Besides, the TD90 with MRC5 and with Vero was 800 µg/mL in each case. For the same molecule, the CC50 at 24 h in [2] worked out at 650 µg/mL (≈ 1830 µM); in [4], 550 µg/mL (≈ 1550 µM). Moreover, the selectivity ratio in [3] turned out to be 320. In the data set on Staphylococcus aureus [5], the MBC is 2.5 µg/mL (≈ 7.03 µM).

Consider `CCCCCCCCCOc1ccc(F)c(C(=O)NCCO)c1F`, for which the MIC in the data set with Escherichia coli and in the data set on Staphylococcus aureus [1] was over 100 µg/mL each time.

For the molecule `CCCCCCCCCOc1ccc(F)c(C(=O)NCCN)c1F`, the MIC with Escherichia coli was 20 µg/mL (≈ 58.4 µM); in the data set on Staphylococcus aureus [1] it was 10 µg/mL (≈ 29.2 µM). For the same molecule, the TD90 worked out at 80 µg/mL in the data set with MRC5 and 120 µg/mL in the data set on Vero. In addition, the CC50 at 24 h in data set [2] was determined as 35 µg/mL (≈ 102 µM); in [4], 60 µg/mL (≈ 175 µM).

`NCC(O)COCCCCOc1ccc(F)c(C(N)=O)c1F` (racemic): the MIC with Escherichia coli and in the data set on Staphylococcus aureus [1] was over 100 µg/mL in each case.

On to `NC(=O)c1c(F)ccc(OC[C@@H]2COc3ccc(Cl)cc3O2)c1F`, for which the minimal inhibitory concentration (MIC) with Escherichia coli is over 100 µg/mL; with Staphylococcus aureus [1], 0.25 µg/mL (≈ 0.703 µM). Further, the TD90 in the data set with MRC5 is over 800 µg/mL; with Vero, over 200 µg/mL. The values for the CC50 at 24 h in data set [2] and in data set [4] were 600 µg/mL (≈ 1690 µM) and over 200 µg/mL, respectively. In addition, the selectivity ratio in data set [3] was over 1600. Further, in the data set with Staphylococcus aureus [5], the MBC amounted to 0.5 µg/mL (≈ 1.41 µM).

In the case of `NCCNC(=O)c1c(F)ccc(OCC2COc3ccccc3O2)c1F` (stereo not given), the MIC in the data set on Escherichia coli was over 100 µg/mL; with Staphylococcus aureus [1], 20 µg/mL (≈ 54.9 µM). Further, in the data set on Staphylococcus aureus [5], the MBC came to 40 µg/mL (≈ 110 µM).

As to `NC(=O)c1c(F)ccc(OCC2COc3ccccc3O2)c1F` (racemic), the MIC in the data set on Escherichia coli is over 100 µg/mL; with Staphylococcus aureus [1], 5 µg/mL (≈ 15.6 µM). In addition, in the data set with Staphylococcus aureus [5], the MBC was determined as 80 µg/mL (≈ 249 µM).

As for `NC(=O)c1c(F)ccc(OC[C@H]2COc3ccc(Cl)cc3O2)c1F`, the MIC in the data set with Escherichia coli is over 100 µg/mL; in the data set on Staphylococcus aureus [1], 1 µg/mL (≈ 2.81 µM). The TD90 with MRC5 was over 800 µg/mL; in the data set on Vero, over 200 µg/mL. In addition, the CC50 at 24 h in [2] is 400 µg/mL (≈ 1120 µM); in data set [4], over 200 µg/mL. For the same molecule, in data set [3], the selectivity ratio was over 320. The minimal bactericidal concentration (MBC) in the data set with Staphylococcus aureus [5] came out at 2.5 µg/mL (≈ 7.03 µM).

On to `CCCCCCCCCOc1ccc(F)c(C(=O)NCCNC(=O)c2c(F)ccc(OCCCCCCCCC)c2F)c1F`, for which the MIC with Escherichia coli and with Staphylococcus aureus [1] was over 100 µg/mL in each case.

Take `CCCCCCCCCOc1ccc(F)c(C(N)=O)c1F`: the minimal inhibitory concentration (MIC) in the data set with Escherichia coli was over 100 µg/mL; in the data set on Staphylococcus aureus [1], 0.1 µg/mL (≈ 0.334 µM). In addition, the TD90 in the data set with MRC5 and in the data set on Vero was over 200 µg/mL throughout. For the same molecule, the CC50 at 24 h in data set [2] amounted to 100 µg/mL (≈ 334 µM); in [4] it was 90 µg/mL (≈ 301 µM). In data set [3], the selectivity ratio was over 800. Also, the MBC in the data set with Staphylococcus aureus [5] came to 0.25 µg/mL (≈ 0.835 µM).

For `NC(=O)c1c(F)ccc(OCC2COc3ccc(Cl)cc3O2)c1F` (racemic), the MIC in the data set on Escherichia coli is over 100 µg/mL; in the data set on Staphylococcus aureus [1], 0.5 µg/mL (≈ 1.41 µM). Moreover, the result with Staphylococcus aureus [6] was Active. The TD90 with MRC5 and with Vero was over 800 µg/mL throughout. The values for the CC50 at 24 h in [2] and in [4] were 500 µg/mL (≈ 1410 µM) and 450 µg/mL (≈ 1270 µM), respectively. Moreover, the selectivity ratio in data set [3] is over 1600. The MBC with Staphylococcus aureus [5] stood at 0.5 µg/mL (≈ 1.41 µM).

As for `NC(=O)c1c(F)ccc(OCCCCOCC(O)CO)c1F` (stereo not given), the MIC in the data set with Escherichia coli and in the data set with Staphylococcus aureus [1] was over 100 µg/mL in each case.
